SMARCA2 activ – increases SMARCA2 function in MMTV reporter cells | MG213 cells, MMTV-luciferase reporter, dexamethasone, overnight | activation, % at 9.1 µM | actives 1% (n = 370,000); in the data active = activation above about 7.8%;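 note: 0% = vehicle wells and 100% = reference activator wells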
ARFGAP1 inhibitor – inhibits rat ARF GTPase activating protein 1. Q62848. Arfgap1-stimulated ARF1 GTP hydrolysis, GDP FP detection. actives 0.26% (n = 360,000). AID 651572. inhibition, % at 16.5 µM;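 active = inhibition above a per-plate limit, mean inhibition of low control wells plus 3 SD, cut at about 25% in these data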;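 note: 0% = DMSO wells with enzyme and 100% = wells lacking Arfgap1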
Target sequence (Q62848 1-136 limits assumed): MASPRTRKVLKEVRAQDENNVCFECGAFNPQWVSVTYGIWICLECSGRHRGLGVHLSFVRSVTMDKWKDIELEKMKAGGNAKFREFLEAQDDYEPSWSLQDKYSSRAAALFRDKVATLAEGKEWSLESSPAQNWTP
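Assay system: purified rat His6-Arfgap1 residues 1-136 (GAP domain); Reagent: human Δ17 ARF1 bound to GTP; Dosing: 16.5 µM single point, 1.26% DMSO; Times: GTP hydrolysis reaction 2 h at 25 °C; Signal: FP, GDP Alexa 633 tracer displaced from anti-GDP antibody, 620/688 nm; Measure: % inhibition from polarization.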
esBAF inh – blocks esBAF chromatin remodeling in mouse ES cells; AID 602393; actives 2% (n = 350,000); Bmi1-luciferase knock-in reporter, 24 h; 100% = twice the neutral-well signal; reporter increase, % at 12.5 µM; in the data active = activation above about 40%; inconclusive = no clear call, values can overlap the other calls;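 note: 0% = median of the plate's neutral control wells and 100% = double that signal; a rise in the Bmi1 reporter signal indicates esBAF inhibition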
ASAP1 inh – ASAP1 ArfGAP inhibition; Q9ULH1; ASAP1-stimulated ARF1 GTP hydrolysis, GDP FP detection; inhibition, % at 16.5 µM; actives 0.19% (n = 360,000); in the data active = inhibition above about 25%;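 note: 0% = vehicle with enzyme and substrate and 100% = no enzyme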
Target sequence (Q9ULH1 325-724 limits assumed): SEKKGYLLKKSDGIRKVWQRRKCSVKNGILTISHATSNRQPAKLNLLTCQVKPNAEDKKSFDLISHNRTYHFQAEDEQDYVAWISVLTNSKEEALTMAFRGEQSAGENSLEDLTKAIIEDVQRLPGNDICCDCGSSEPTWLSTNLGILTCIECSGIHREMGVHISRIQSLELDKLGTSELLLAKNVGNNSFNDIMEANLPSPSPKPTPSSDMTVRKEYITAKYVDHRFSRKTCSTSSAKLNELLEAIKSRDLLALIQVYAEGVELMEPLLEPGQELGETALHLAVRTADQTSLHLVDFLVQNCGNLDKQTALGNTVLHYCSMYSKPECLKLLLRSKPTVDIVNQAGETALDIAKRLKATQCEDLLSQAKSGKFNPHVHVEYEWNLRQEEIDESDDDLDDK
SMARCA2 act conf – confirmation of SMARCA2 (BRM) function activators; shares compounds with SMARCA2 activ; MG213 cells, MMTV-luciferase with dexamethasone, luminescence, overnight; MG213 cells expressing E1A, Rb sequestered; DMSO wells 0%, reference activator 100%; actives 30% (n = 3,500); AID 652260; activation, % at 9.1 µM;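 active = activation above its plate's cutoff, the mean activation of tested wells plus 3 SD, cut at about 7.9% in these data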
VP16 Luc act – GAL4-VP16 reporter activation counter-screen. shares compounds with SMARCA2 activ. HEK293 GAL4-VP16 pG5luc reporter, luciferase luminescence; scaled: DMSO wells 0%, SAHA wells 100%. activation, % at 9.1 µM. actives 41% (n = 3,500);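 active = activation above the solvent-only control well mean plus 3 SD, averaged across control plates, cut at about 5.2% in these data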
An asterisk follows results filed as active; ? = inconclusive; · = no result shown. Hits are enriched below; roughly 2.6% of the tested compounds scored in any of these assays.

SMILES | SMARCA2 activ | ARFGAP1 inhibitor | esBAF inh | ASAP1 inh | SMARCA2 act conf | VP16 Luc act
COC(=O)c1nn(-c2ccc3c(c2)OCO3)cc1O | 9.0* | -5 | · | -1 | 13* | 11*
C[C@H]1CN([C@@H](C)CO)C(=O)c2cccc(NS(=O)(=O)c3cccs3)c2O[C@H]1CN(C)Cc1ccc(C(=O)O)cc1 | · | · | 2 | · | · | ·
O=C(Oc1c(CN2CCOCC2)cc(Cl)c2cccnc12)c1ccccc1F | 39* | 8 | · | -7 | 13* | 1
Oc1ccccc1C=Nc1ccccc1-c1nc2ccccc2[nH]1 | 8.3* | 1 | · | 10 | 5 | 11*
COc1ccc(C(=O)Nc2cccc(C)c2)cc1 | 9.6* | -5 | 14 | 2 | 13* | 8.4*
CN1C(=O)c2cc(NS(C)(=O)=O)ccc2OC[C@H]2O[C@H](CC(=O)NCc3ccccc3)CC[C@@H]21 | · | · | -1 | · | · | ·
Cc1cccc(C(=O)O/N=C(\N)c2ccc(Cl)cc2)c1 | 9.0* | -2 | · | 0 | 8 | 5
NC(=O)c1cccc2c1-c1ccccc1/C2=N/NC(N)=S | 2 | -11 | -7 | -4 | · | ·
CC(C)c1ccccc1OCCCCCN1CCOCC1 | -4 | -3 | -7 | 6 | · | ·
CCCN1C[C@@H](C)[C@H](OC)CN(C)C(=O)c2cc(NC(=O)Nc3ccccc3F)ccc2OC[C@H]1C | · | · | 3 | · | · | ·
COC(=O)c1c(-c2cccnc2)csc1NC(=O)c1cc(C)on1 | 10* | 7 | 34 | 18 | 19* | 14*
C[C@H](CO)N1C[C@H](C)[C@@H](CN(C)Cc2ccncc2)Oc2ccc(NS(=O)(=O)c3cccs3)cc2CC1=O | · | · | 4 | · | · | ·
CC1(C(=O)OCc2cc(=O)n3cc(Br)ccc3n2)CC1(Cl)Cl (stereo not drawn) | 10* | 3 | 83* | -10 | 9.4* | 13*
CC(=O)Nc1ccc2c(c1)ncn2-c1ccccc1 | 12* | 2 | 25 | -13 | 16* | 7.3*
COc1cc(-c2ccc(=O)[nH]n2)ccc1OC(F)F | 8.1* | -5 | -2 | -9 | 15* | 3
Cn1c2ccccc2c(=O)c2ccc(C#CC3(N)CCCCC3)cc21 | 19* | -6 | -15 | -5 | 44* | 19*
CCCn1nnnc1NC(=O)c1ccc(C)cc1Cl | 8.0* | 10 | 14 | 12 | -1 | 0
Cc1nc(-c2ccc(NC(=O)C3CC3)cc2)cs1 | 8.2* | -8 | 49* | -1 | 9.7* | 8.9*
O=C(Nc1ccccc1)N1C[C@H]2[C@@H](c3ccccc31)[C@@H](CO)N2CC1CCCC1 | · | · | 12 | · | · | ·
COc1ccc(NC(=O)N(C)C[C@H]2Oc3ncc(C#CCN(C)C)cc3C(=O)N([C@@H](C)CO)C[C@@H]2C)cc1 | · | · | -3 | · | · | ·
Cc1noc(C)c1S(=O)(=O)N(C)C[C@@H]1OCCCC[C@H](C)Oc2ccc(NS(C)(=O)=O)cc2C(=O)N([C@H](C)CO)C[C@@H]1C | · | · | 10 | · | · | ·
C[C@@H]1CN([C@@H](C)CO)C(=O)Cc2cc(NC(=O)CCN3CCOCC3)ccc2O[C@@H]1CN(C)C(=O)NC1CCCCC1 | · | · | 3 | · | · | ·
CCc1ccc(-c2cc(C(=O)N/N=C/c3ccco3)[nH]n2)cc1 | 2 | 8 | · | -6 | · | ·
Cc1[nH]n(-c2ccccc2)c(=O)c1/C=N/N(c1ccccc1)c1ccccc1 | -3 | -2 | · | 2 | · | ·
Cc1n[nH]c(=S)n1/N=C/c1ccc(OCc2ccc(Cl)cc2Cl)cc1 | 13* | -4 | · | 13 | 0 | 3
SMILES | SMARCA2 activ | ARFGAP1 inhibitor | esBAF inh | ASAP1 inh | SMARCA2 act conf | VP16 Luc act
Cc1ccc(-c2cc[n+](Cc3ccccc3)cc2)cc1 | -7 | 3 | · | -9 | · | ·
COc1ccc(C#Cc2ccc(C3=CC(=O)CC(C)(C)C3=O)cc2)cc1 | 0 | 1 | 40 | 4 | · | ·
Cc1cccnc1NC(=O)COc1ccc2oc3c(c2c1)CCCC3 | 1 | 8 | 8 | 9 | · | ·
OCCCCCN=c1cc(-c2ccccc2)oc2ccc(Cl)cc12 | 13* | 18 | 78* | 5 | 19* | 1
Cn1c(-c2ccccc2F)cc2onc(-c3ccccc3)c2c1=O | 7 | -3 | -27 | -5 | · | ·
C=CCN1CCc2cc(O)c(O)cc2C(c2ccccc2)C1 (stereo not drawn) | -1 | 4 | -2 | -3 | · | ·
Fc1cccc(Cl)c1CN1CCN(c2ncc(Cc3ccccc3)cn2)CC1 | -4 | 3 | · | 4 | · | ·
CN(C)c1cnn(-c2ccccc2)c(=O)c1Cl | 8.5* | -1 | · | 11 | 6 | 2
O=C(Nc1ccc2c(c1)OCCO2)NC12CC3CC(CC(C3)C1)C2 | 20* | 16 | 36 | 0 | 12* | 11*
CC(=O)NC(c1cccc(F)c1)c1nc(-c2ccccc2C)cs1 (stereo not drawn) | 7 | -3 | 7 | 5 | · | ·
O=C(C[C@@H]1C[C@H]2c3cc(NS(=O)(=O)c4ccc(F)cc4)ccc3O[C@H]2[C@@H](CO)O1)N1CCOCC1 | · | · | -1 | · | · | ·
Cc1cc(C)c2c(N)c(-c3nc4ccccc4[nH]3)sc2n1 | 9.2* | 10 | · | -2 | 8.7* | 10*
CC(=O)Nc1ccn(-c2ccccc2)n1 | -1 | 2 | 27 | -12 | · | ·
C[C@H]1CN([C@@H](C)CO)C(=O)c2cc(NS(=O)(=O)c3ccc(F)cc3)ccc2O[C@H]1CN(C)S(=O)(=O)c1ccc(Cl)cc1 | · | · | -3 | · | · | ·
C[C@@H]1CN([C@H](C)CO)C(=O)Cc2cc(NC(=O)Cn3cnnn3)ccc2O[C@H]1CN(C)S(C)(=O)=O | · | · | 0 | · | · | ·
COc1cc(O)c2c(=O)c3c(OC)c(O)ccc3oc2c1 | 9.7* | -1 | 35 | 13 | 9.0* | 4
Cc1occc1C(=O)Nc1sccc1C(N)=O | 5 | -5 | · | -6 | · | ·
O=C(NCCc1nc2ccccc2[nH]1)c1ccc(Cl)c([N+](=O)[O-])c1 | -2 | 0 | · | 0 | · | ·
CCc1ccc2nc(N3C(=O)C(O)=C(C(=O)c4ccco4)C3c3cccs3)sc2c1 (stereo not drawn) | · | · | 29 | · | · | ·
N#CC(C#N)=Cc1ccc(NC(=O)c2ccc(Br)cc2)cc1 | 9.2* | 7 | · | 11 | 4 | 5
c1ccc(-c2cc(NCCN3CCCCC3)c3ccccc3n2)cc1 | 25* | 0 | -10 | -11 | 78* | 0
O=C(C[C@@H]1C[C@H]2c3cc(NC(=O)c4ccc5c(c4)OCO5)ccc3O[C@H]2[C@H](CO)O1)NCc1cccc(F)c1 | · | · | 20 | · | · | ·
NC(=O)c1sc2nc(-c3ccccc3)ccc2c1N | 8.1* | 4 | 77* | -2 | 7 | 10*
CCN(CC)CCCNc1ccc2ncn3c4ccc(O)cc4c(=O)c1c23 | 8.1* | 1 | · | -23 | 34* | 3
CC1CCN(C(=O)c2ccc(-c3ccccc3Cl)o2)CC1 | 4 | -5 | ? | -16 | · | ·

Assay outcomes: PubChem BioAssay, several laboratories
